Laboratory results published in ChEMBL document CHEMBL3797175, “Discovery of 6-(difluoro(6-(4-fluorophenyl)-[1,2,4]triazolo[4,3-b][1,2,4]triazin-3-yl)methyl)quinoline as a highly potent and selective c-Met inhibitor” (Eur J Med Chem, 2016).

Key:
[1] = target: T1, TPR/MET fusion protein (Mus musculus) (UniProt P16056+F6ZDS4); test: Inhibition of TPR-MET in mouse […] cells assessed as inhibition of cell proliferation at 1 uM after 72 hrs by SRB or MTT assay relative to control; format: cell-based
T1 sequence (F6ZDS4 whole entry partner, the tested form may be a part): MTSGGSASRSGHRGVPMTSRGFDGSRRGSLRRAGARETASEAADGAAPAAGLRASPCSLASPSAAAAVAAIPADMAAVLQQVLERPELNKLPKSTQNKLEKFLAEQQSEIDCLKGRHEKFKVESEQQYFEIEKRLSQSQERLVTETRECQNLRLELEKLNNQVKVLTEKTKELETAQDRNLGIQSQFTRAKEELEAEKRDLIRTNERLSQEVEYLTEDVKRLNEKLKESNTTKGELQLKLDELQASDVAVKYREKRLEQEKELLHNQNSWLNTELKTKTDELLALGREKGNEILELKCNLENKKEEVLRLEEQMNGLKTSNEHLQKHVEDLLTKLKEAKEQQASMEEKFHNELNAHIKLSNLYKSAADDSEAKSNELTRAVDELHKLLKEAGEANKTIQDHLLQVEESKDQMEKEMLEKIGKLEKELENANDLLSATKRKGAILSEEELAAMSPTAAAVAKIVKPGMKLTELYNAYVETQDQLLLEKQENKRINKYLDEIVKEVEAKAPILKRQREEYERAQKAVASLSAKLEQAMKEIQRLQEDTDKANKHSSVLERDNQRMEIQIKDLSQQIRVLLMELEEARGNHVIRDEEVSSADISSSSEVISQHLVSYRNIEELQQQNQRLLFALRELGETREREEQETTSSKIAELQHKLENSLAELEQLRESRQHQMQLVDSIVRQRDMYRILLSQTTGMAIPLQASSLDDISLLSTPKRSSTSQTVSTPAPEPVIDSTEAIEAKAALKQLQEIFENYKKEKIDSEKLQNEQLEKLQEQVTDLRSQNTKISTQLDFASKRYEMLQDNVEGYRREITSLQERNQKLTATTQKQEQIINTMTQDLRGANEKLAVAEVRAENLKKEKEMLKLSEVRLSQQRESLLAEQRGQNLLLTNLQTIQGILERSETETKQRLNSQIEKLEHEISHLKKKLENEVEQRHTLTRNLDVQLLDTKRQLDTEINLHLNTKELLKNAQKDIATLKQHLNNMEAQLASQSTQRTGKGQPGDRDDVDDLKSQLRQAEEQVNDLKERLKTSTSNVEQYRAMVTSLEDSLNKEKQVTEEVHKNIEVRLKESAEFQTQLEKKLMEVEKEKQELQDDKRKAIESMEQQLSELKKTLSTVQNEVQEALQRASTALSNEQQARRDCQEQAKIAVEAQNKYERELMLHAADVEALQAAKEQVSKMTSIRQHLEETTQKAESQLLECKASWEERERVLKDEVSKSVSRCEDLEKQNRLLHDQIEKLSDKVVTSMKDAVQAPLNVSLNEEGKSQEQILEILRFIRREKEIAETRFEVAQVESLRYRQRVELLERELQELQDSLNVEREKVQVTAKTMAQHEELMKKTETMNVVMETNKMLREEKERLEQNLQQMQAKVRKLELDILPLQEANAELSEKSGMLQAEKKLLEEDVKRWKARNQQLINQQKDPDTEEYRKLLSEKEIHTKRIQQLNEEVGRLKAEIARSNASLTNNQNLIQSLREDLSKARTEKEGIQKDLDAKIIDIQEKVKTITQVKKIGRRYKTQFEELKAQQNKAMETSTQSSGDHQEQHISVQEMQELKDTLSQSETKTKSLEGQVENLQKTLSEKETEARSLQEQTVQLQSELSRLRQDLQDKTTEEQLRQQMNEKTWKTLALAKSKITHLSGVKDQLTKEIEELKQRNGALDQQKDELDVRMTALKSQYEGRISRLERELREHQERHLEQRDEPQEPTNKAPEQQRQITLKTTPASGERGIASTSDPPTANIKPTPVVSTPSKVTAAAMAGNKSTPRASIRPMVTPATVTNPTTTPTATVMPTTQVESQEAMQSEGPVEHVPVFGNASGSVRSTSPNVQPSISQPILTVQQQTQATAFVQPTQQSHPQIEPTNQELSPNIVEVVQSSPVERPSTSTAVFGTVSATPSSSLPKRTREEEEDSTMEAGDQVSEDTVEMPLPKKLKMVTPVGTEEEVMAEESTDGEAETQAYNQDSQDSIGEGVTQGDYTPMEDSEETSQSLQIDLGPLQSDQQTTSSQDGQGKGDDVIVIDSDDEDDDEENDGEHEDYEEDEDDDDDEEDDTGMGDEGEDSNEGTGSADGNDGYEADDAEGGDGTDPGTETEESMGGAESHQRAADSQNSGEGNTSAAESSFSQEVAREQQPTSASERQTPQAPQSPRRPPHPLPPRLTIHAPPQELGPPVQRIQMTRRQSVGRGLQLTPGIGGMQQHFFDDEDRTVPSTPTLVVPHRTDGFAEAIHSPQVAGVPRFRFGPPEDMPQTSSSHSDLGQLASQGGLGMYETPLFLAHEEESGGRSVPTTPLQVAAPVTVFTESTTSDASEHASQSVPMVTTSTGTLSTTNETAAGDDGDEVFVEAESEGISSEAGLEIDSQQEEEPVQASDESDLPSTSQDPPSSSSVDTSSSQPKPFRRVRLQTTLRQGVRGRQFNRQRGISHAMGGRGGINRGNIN
T1 sequence (P16056 25-1379 limits assumed): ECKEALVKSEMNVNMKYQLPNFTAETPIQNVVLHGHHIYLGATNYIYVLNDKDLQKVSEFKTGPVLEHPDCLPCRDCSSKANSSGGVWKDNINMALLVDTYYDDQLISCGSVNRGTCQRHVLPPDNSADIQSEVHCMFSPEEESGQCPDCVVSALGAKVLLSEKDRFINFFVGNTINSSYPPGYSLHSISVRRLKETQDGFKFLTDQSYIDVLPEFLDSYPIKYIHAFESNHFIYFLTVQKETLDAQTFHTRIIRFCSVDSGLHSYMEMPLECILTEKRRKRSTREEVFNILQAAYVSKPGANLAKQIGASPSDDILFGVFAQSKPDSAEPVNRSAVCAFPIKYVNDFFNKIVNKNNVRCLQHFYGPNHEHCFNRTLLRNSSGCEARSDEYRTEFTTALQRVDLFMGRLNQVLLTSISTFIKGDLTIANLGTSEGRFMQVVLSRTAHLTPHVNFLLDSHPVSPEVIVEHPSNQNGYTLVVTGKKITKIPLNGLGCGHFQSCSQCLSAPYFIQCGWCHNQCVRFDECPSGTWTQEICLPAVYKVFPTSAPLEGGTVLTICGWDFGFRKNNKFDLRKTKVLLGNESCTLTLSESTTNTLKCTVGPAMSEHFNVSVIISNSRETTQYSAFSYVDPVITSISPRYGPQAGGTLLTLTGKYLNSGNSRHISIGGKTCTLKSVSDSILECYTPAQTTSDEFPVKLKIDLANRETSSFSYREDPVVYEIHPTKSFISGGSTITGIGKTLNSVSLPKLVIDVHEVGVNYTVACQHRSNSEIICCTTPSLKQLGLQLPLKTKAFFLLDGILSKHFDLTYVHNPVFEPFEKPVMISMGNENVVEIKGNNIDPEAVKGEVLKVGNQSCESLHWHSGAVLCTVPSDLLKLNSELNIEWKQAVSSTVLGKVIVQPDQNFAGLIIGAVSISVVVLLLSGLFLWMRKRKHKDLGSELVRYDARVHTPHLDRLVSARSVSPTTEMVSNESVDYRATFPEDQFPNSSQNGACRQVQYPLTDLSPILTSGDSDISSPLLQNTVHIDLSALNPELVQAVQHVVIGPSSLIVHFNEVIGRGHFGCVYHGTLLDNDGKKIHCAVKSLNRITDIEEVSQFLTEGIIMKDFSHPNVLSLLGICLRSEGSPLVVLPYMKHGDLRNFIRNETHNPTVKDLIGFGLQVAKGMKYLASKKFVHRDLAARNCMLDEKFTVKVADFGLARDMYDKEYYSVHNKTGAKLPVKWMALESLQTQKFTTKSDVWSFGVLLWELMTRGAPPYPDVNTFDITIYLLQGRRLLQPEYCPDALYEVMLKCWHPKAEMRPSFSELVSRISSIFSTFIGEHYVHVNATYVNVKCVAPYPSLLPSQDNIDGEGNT
Outline: (§1)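 Cells seeded, exposed next day to a range of concentrations for 72 h. Growth read by sulforhodamine B or MTT. IC50 from four-parameter concentration-response fit. Each concentration tested at least in triplicate, with at least 2 experiments.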

[2] = target: T1, TPR/MET fusion protein (Mus musculus); test: Inhibition of TPR-MET in mouse […] cells assessed as inhibition of cell proliferation at 10 uM after 72 hrs by SRB or MTT assay relative to control; format: cell-based; outline: as §1
[3] = target: Hepatocyte growth factor receptor (Homo sapiens, UniProt P08581); test: Inhibition of recombinant c-Met (unknown origin) using poly (Glu, Tyr) 4:1 as substrate incubated for 60 mins by ELISA
Sequence of Hepatocyte growth factor receptor (P08581 whole entry): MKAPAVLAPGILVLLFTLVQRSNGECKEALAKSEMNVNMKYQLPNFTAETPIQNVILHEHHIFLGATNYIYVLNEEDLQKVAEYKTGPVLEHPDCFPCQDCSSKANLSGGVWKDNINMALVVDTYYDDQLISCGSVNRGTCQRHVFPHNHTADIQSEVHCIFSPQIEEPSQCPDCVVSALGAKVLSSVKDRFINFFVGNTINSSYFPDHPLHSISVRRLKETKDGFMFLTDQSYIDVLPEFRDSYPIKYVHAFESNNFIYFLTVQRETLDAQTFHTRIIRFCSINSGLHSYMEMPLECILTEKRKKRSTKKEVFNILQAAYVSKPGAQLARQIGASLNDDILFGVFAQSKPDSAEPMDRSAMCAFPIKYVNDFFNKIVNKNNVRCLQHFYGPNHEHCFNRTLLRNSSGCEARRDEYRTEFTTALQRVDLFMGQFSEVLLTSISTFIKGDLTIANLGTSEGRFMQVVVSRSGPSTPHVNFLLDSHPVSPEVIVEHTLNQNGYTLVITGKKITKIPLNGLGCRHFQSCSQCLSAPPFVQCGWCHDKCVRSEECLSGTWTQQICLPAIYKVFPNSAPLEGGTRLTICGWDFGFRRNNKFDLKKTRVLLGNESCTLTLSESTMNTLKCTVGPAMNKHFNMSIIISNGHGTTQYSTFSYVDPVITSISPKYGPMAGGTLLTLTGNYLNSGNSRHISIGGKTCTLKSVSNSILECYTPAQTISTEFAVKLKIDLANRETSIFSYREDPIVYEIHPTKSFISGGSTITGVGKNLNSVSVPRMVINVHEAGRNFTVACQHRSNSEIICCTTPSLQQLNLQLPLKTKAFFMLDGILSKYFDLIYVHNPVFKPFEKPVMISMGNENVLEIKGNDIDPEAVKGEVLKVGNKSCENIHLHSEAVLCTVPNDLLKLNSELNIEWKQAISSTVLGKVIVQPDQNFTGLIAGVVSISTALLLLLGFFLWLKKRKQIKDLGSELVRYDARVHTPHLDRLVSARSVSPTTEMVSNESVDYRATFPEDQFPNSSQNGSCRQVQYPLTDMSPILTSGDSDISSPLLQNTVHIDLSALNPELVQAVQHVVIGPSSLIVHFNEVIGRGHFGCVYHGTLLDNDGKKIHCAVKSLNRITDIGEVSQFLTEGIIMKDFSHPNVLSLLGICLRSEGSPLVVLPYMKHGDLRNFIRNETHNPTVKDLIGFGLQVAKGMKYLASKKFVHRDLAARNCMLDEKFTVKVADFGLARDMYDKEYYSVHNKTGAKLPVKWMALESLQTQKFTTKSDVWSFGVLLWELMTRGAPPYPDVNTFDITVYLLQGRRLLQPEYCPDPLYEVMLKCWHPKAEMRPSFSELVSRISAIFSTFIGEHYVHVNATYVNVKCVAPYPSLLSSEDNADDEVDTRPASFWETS

[4] = Clearance in Sprague-Dawley rat at 10 mg/kg, iv administered as single dose; format: ADME, organism-based; conditions: in vivo
Outline: (§2)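 Male Sprague Dawley rats (n=3), single dose. iv 2 mg/kg in 1% DMA/9% Cremophor/90% saline. po 10 mg/kg in 0.5% CMC-Na. Where iv was 10 mg/kg: 10% DMSO/10% Tween 80/80% (40% PEG40); po in that case in 10% DMSO/5% Tween 80/85% saline.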

[5] = Volume of distribution at steady state in Sprague-Dawley rat at 10 mg/kg, iv administered as single dose; format: ADME, organism-based; conditions: in vivo, read-out: Vdss
Outline: (§3)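 Male Sprague-Dawley rats (n=3), single dose. IV 2 mg/kg in 1% DMA/9% Cremophor/90% saline; PO 10 mg/kg in 0.5% CMC-Na. For one compound, IV 10 mg/kg in DMSO/Tween 80/PEG40 and PO 10 mg/kg in 10% DMSO/5% Tween 80/85% saline.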

[6] = Half life in Sprague-Dawley rat at 10 mg/kg, iv administered as single dose; format: ADME, organism-based; conditions: in vivo; outline: as §2
[7] = Cmax in Sprague-Dawley rat at 10 mg/kg, po administered as single dose; format: ADME, organism-based; set-up: dose 10 mg/kg, route oral; conditions: in vivo; outline: as §2
[8] = Tmax in Sprague-Dawley rat at 10 mg/kg, po administered as single dose; format: ADME, organism-based; conditions: in vivo; outline: as §3
[9] = AUC (0 to infinity) in Sprague-Dawley rat at 10 mg/kg, po administered as single dose; format: ADME, organism-based; set-up: dose 10 mg/kg, route oral, time infinity; conditions: in vivo
[10] = Oral bioavailability in Sprague-Dawley rat at 10 mg/kg administered as single dose; format: ADME, organism-based; conditions: in vivo; outline: as §3
[11] = Clearance in Sprague-Dawley rat at 2 mg/kg, iv administered as single dose; format: ADME, organism-based; conditions: in vivo; outline: as §2
[12] = Volume of distribution at steady state in Sprague-Dawley rat at 2 mg/kg, iv administered as single dose; format: ADME, organism-based; conditions: in vivo, read-out: Vdss; outline: as §3
[13] = Half life in Sprague-Dawley rat at 2 mg/kg, iv administered as single dose; format: ADME, organism-based; conditions: in vivo; outline: as §2
[14] = Antitumor activity against human EBC1 cells xenografted in athymic nude mouse assessed as tumor growth inhibition at 25 mg/kg, po bid for 21 days measured twice a week during compound dosing relative to control; format: functional; conditions: EBC-1, po, 504 h, read-out: TGI
Outline: (§4)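 Nude mice bearing s.c. tumours. Cells were first grown s.c. to 700–800 mm³, then 1.5 mm³ fragments were transplanted s.c. into the right flank. Mice were randomised at 100–200 mm³ (n=6 treated, n=12 vehicle) and dosed orally twice daily for 21 days. Caliper measurement twice weekly; TV = length×width²/2. TGI taken on the final day versus vehicle; Student's t test.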

[15] = Antitumor activity against human EBC1 cells xenografted in athymic nude mouse assessed as tumor growth inhibition at 12.5 mg/kg, po bid for 21 days measured twice a week during compound dosing relative to control; format: functional; conditions: EBC-1, po, 504 h, read-out: TGI; outline: as §4
Mus musculus = test: Toxicity in athymic nude mouse xenografted with human EBC1 cells assessed as body weight loss at 25 mg/kg, po bid for 21 days measured twice a week during compound dosing; format: organism-based; conditions: in vivo, 504 h
Outline: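 Nude mice carrying s.c. EBC-1 tumor fragments, randomized at 100–200 mm³ (n=6 treated, n=12 vehicle). Dosed orally twice daily for 21 days. Body weight and caliper tumor volume measured twice weekly.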

Compound | inhibition [1] | inhibition [2] | also measured
c1cnc2ccc(Cc3nnc4ncc(-c5cnn(C6CCNCC6)c5)nn34)cc2c1 | 14.9% | 77% | –
Cn1cc(-c2ccc3nnc(C(F)(F)c4ccc5ncccc5c4)n3n2)cn1 [JNJ-38877605] | 70.8% | 72.2% | IC50 [3]: 0.95 nM
Cn1cc(-c2cnc3nnc(C(F)(F)c4ccc5ncccc5c4)n3n2)cn1 | – | – | clearance [4]: 22.3 mL/min/kg; Vd [5]: 0.81 L/kg; half-life [6]: 68.4 min; Cmax [7]: 209 ng/mL; Tmax [8]: 150 min; AUC(0-inf) [9]: 780 ng·h/mL; bioavailability [10]: 9.4%
c1ccc(COc2ccc(-c3cnc4nnc(Cc5ccc6ncccc6c5)n4n3)cc2)cc1 | 53.8% | 88% | –
CC(C)(C)OC(=O)N1CCC(n2cc(-c3cnc4nnc(Cc5ccc6ncccc6c5)n4n3)cn2)CC1 | 68.9% | 86.6% | –
CCn1cc(-c2cnc3nnc(Cc4ccc5ncccc5c4)n3n2)cn1 | 85.5% | 97.1% | –
c1cnc2ccc(Cc3nnc4ncc(-c5cnc6ccccc6c5)nn34)cc2c1 | 63.1% | 78% | –
c1ccc(COc2ccc(-c3cnc4nnc(Cc5c[nH]c6ccccc56)n4n3)cc2)cc1 | 26.9% | 58% | –
Cn1cc(-c2cnc3nnc(Cc4ccc5ncccc5c4)n3n2)cn1 | 76.9% | 77.8% | –
FC(F)(c1ccc2ncccc2c1)c1nnc2ncc(-c3ccco3)nn12 | – | – | clearance [11]: 39.5 mL/min/kg; Vd [12]: 5.14 L/kg; half-life [13]: 91.8 min; Cmax [7]: 961 ng/mL; Tmax [8]: 25.2 min; AUC(0-inf) [9]: 2040 ng·h/mL; bioavailability [10]: 48%; inhibition in vivo at 25 mg/kg [14]: 65.8%; inhibition in vivo at 12.5 mg/kg [15]: 50.1%
CCCn1cc(-c2cnc3nnc(C(F)(F)c4ccc5ncccc5c4)n3n2)cn1 | – | – | clearance [11]: 30.7 mL/min/kg; Vd [12]: 3.2 L/kg; half-life [13]: 72.6 min; Cmax [7]: 1610 ng/mL; Tmax [8]: 30 min; AUC(0-inf) [9]: 3390 ng·h/mL; bioavailability [10]: 61.6%; inhibition in vivo at 25 mg/kg [14]: 96.6%; inhibition in vivo at 12.5 mg/kg [15]: 75.9%; Activity (Mus musculus): Toxic
Brc1ccc(-c2cnc3nnc(Cc4c[nH]c5ccccc45)n3n2)cc1 | 9.9% | 17.3% | –
c1csc(-c2cnc3nnc(Cc4ccc5ncccc5c4)n3n2)c1 | 85.9% | 89.3% | –
c1ccc(Cn2cc(-c3cnc4nnc(Cc5ccc6ncccc6c5)n4n3)cn2)cc1 | 68.3% | 89.5% | –
CCCn1cc(-c2cnc3nnc(Cc4ccc5ncccc5c4)n3n2)cn1 | 88.1% | 88.4% | –
Oc1cccc(-c2cnc3nnc(Cc4c[nH]c5ccccc45)n3n2)c1 | 8.2% | 10.2% | –

Continued, in another order:

inhibition [1] | inhibition [2] | Compound | also measured
82.2% | 83.5% | Clc1ccc(-c2cnc3nnc(Cc4ccc5ncccc5c4)n3n2)cc1Cl | –
58.4% | 80.9% | c1ccc(-c2cnc3nnc(Cc4ccc5ncccc5c4)n3n2)cc1 | –
69.8% | 81% | COc1cccc(-c2cnc3nnc(Cc4ccc5ncccc5c4)n3n2)c1 | –
76.6% | 88.3% | O=[N+]([O-])c1cccc(-c2cnc3nnc(Cc4ccc5ncccc5c4)n3n2)c1 | –
75.8% | 83.6% | Brc1ccc(-c2cnc3nnc(Cc4ccc5ncccc5c4)n3n2)cc1 | –
69.2% | 80.6% | Clc1ccc(-c2cnc3nnc(Cc4ccc5ncccc5c4)n3n2)cc1 | –
36.1% | 69.9% | Oc1cccc(-c2cnc3nnc(Cc4ccc5ncccc5c4)n3n2)c1 | –
